Experimental data reported in ChEMBL document CHEMBL3352171, “Synthesis and biological evaluation of andrographolide analogues as anti-cancer agents” (Eur J Med Chem, 2014).

Assay: Induction of glutathione reactivity in pH 7.4 PBS buffer assessed as compound formation at 10 mM Andrographolide-14a-O iodoacetate and 10 mM GSH at 50 degC incubated for 8 hrs under argon atmosphere by reverse phase HPLC method
Type: physicochemical
Details: pH 7.4, 8 h, 10000 µM
In short: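 Ethanolic compound and GSH added to PBS, final 10 mM each with buffer at 2 mM, heated at 50 °C for 8 h.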

C=C1CC[C@@H]2[C@](C)(CO)[C@H](O)CC[C@@]2(C)[C@@H]1CC(SC[C@H](NC(=O)CC[C@H](N)C(=O)O)C(=O)NCC(=O)O)C1=CCOC1=O (single isomer, unassigned; diastereomer 1)
Drug metabolism: metabolite_detected
